CHRM4 agonist – agonists of human muscarinic M4 receptor (CHRM4); CHO-K1 hM4/Gqi5, Fluo-8 calcium fluorescence; vehicle 0%, full acetylcholine response 100%; activation, % at 3 µM; 360,000 tested, 0.14% active; AID 624127;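 active means activation above the run mean over all test wells plus 3 SD, cut at about 32% in these data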;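 further: peak over basal fluorescence ratio per well then scaled between controls; 0% = DMSO wells and 100% = acetylcholine at EC100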
Target sequence (P08173 whole entry, looked up): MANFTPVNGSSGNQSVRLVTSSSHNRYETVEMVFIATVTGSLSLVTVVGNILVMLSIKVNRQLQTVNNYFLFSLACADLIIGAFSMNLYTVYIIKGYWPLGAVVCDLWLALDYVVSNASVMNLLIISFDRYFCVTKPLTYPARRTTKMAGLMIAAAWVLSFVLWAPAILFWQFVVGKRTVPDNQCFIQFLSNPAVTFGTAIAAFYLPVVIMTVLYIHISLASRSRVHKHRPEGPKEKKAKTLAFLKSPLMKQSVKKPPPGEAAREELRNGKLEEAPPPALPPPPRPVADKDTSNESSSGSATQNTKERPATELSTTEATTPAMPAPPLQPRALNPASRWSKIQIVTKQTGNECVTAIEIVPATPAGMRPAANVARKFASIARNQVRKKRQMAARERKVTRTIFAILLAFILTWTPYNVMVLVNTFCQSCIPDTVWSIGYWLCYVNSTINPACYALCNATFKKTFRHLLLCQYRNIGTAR
CHRM4 PAM – potentiates acetylcholine response at human M4 receptor | P08173 | CHO-K1 hM4/Gqi5, Fluo-8 calcium fluorescence, ACh EC20; 0% = ACh EC20, 100% = maximal ACh | AID 624126 | activation, % at 3 µM | 360,000 tested, 0.4% active;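 active means activation above its plate's cutoff, the mean activation of sample wells plus 3 SD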
M5 antag – blocks acetylcholine activation of human M5 receptor | CHO-hM5 cells, Fluo-8 calcium fluorescence, ACh EC80 | inhibition, % at 3 µM | 360,000 tested, 0.59% active | AID 624040;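 active means inhibition above a per-plate cutoff, the mean of that plate's test compounds plus 3 SD, cut at about 27% in these data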;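 further: 0% = acetylcholine EC80 with DMSO and 100% = DMSO without agonist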
CHRM5 PAM – positive allosteric modulators of human muscarinic M5 receptor | activation, % at 3 µM | P08912 | 360,000 tested, 0.3% active | CHO-K1 hM5, Fluo-8 calcium, ACh EC20 PAM; 0% = ACh EC20, 100% = ACh EC100;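 active means activation above the run cutoff, the mean activation of all test compounds plus 3 SD, cut at about 18% in these data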
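Measured by: Fluo-8 calcium fluorescence; material: human M5 receptor in CHO-K1 cells; schedule: Post-acetylcholine fluorescence recording 140 s; benchmarks: low control EC20 acetylcholine (0%), high control EC100 acetylcholine (100%); read-out: Max/basal fluorescence ratio as % of EC20–EC100 ACh window; compound: single dose, 3 µM nominal final test concentration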
M5 ag – agonists of human muscarinic M5 receptor (CHRM5). P08912. CHO-K1 hM5 cells, Fluo-8 calcium fluorescence; 0% DMSO wells, 100% maximal acetylcholine response. activation, % at 3 µM. 360,000 tested, 0.19% active. AID 624037;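 active means activation above the run's mean over test compounds plus 3 SD, cut at about 23% in these data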;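 further: signal is peak over basal fluorescence ratio across the kinetic read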
M4 antag – blocks acetylcholine activation of human M4 receptor; CHO-hM4 cells, ACh EC80, Fluo-8 calcium fluorescence; inhibition, % at 3 µM; 360,000 tested, 0.73% active;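 active means inhibition above its plate's cutoff, the mean inhibition of sample wells plus 3 SD, cut at about 27% in these data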;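 further: 0% = acetylcholine EC80 with DMSO and 100% = DMSO without agonist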
* = called active by the depositor. Hits are enriched below; roughly 1.8% of the tested compounds scored in any of these assays.

SMILES	CHRM4 agonist	CHRM4 PAM	M5 antag	CHRM5 PAM	M5 ag	M4 antag
CC(=O)OCCCN(C)CC/C=C1/c2ccccc2CSc2ccccc21	2.7	-52.6	19.1	-35.0	-20.1	36.1*
O=C(c1ccc2c(=O)n3c(nc2c1)CCCCC3)N1CCN(C(c2ccccc2)c2ccccc2)CC1	0.6	-15.4	-3.7	-13.1	-7.2	63.8*
COc1ccc(S(=O)(=O)N2CCc3ccccc32)cc1C(=O)Nc1ccc(C(N)=O)cc1	10.3	-8.1	36.5*	-36.6	-3.1	3.5
Cc1cc(C)nc(/N=C(\N)Nc2ccc(CC(=O)OC(C)C)cc2)n1	112.8*	-19.5	41.7*	-34.6	30.7*	82.7*
CCC(=O)c1ccc2c(c1)N(CCCN(C)C)c1ccccc1S2	4.9	-16.9	74.4*	-19.0	-1.3	38.9*
Cc1noc(C)c1C(=O)OCC(=O)NCc1ccc(Cl)cc1	0.7	5.1	-3.0	4.2	-2.6	-2.7
Cc1csc(-c2ccc3cc(Cl)cc(Cl)c3n2)n1	1.4	20.9*	-13.5	4.7	-0.1	-11.5
Cc1cccc(NCC(=O)N/N=C\c2c[nH]c3ccccc23)c1	4.0	-11.2	11.2	-8.2	-5.7	28.0*
COc1ccc(NC(=O)c2ccc3c(c2)OCO3)cc1Cl	4.3	4.6	-2.5	28.9*	1.0	-8.9
CN1CCC(=C(c2ccccc2)c2ccc(Br)cc2)CC1	11.8	-46.5	29.5*	-34.5	-14.9	12.4
Cc1ccc(C(=O)NCCNC(=O)c2ccc(F)cc2)cn1	3.2	5.2	8.0	1.9	-1.4	-1.0
O=C(N/N=C/c1cccs1)c1cc(-c2ccc(Cl)s2)[nH]n1	1.5	4.2	7.7	-1.2	-1.4	0.1
COC(=O)CSc1ncnc2c1sc1nc(N3CCOCC3)c3c(c12)CCCC3	1.1	4.3	-1.6	-1.6	-2.6	4.7
O=[N+]([O-])c1ccc(-n2nncc2-c2ccccc2)cc1	0.4	-9.9	-9.3	19.5*	-17.9	-7.6
Cc1c(CNC(=O)C2CCC(=O)N(CCc3ccccc3)C2)cnn1C (stereo not given)	-0.1	20.5*	11.7	1.7	-2.6	-3.0
CC(=O)c1csc(CS(=O)(=O)c2ccccn2)n1	11.6	-11.3	25.6	20.0*	4.3	11.5
C/C(=N\NC(=O)c1nnn(-c2nonc2N)c1CN(C)c1ccccc1)c1cccc(O)c1	8.2	2.4	-2.5	-5.9	-3.7	-24.7
Cc1ccc(S(=O)(=O)n2ccc3c2CCCC3=O)cc1	1.9	-17.2	37.4*	-20.9	-8.7	27.3*
COc1cc(NC(=O)CN(C)S(=O)(=O)c2ccc(C)cc2)cc(OC)c1	2.0	17.8*	-5.6	5.0	-12.2	-8.2
NC(c1csc(Nc2ccc(C(=O)c3ccccc3)cc2)n1)c1ccccc1Cl (stereo not given)	6.5	-1.6	-0.1	0.3	2.8	-2.6
COc1ccccc1-c1nnc(SC(C)C(=O)Nc2ccc(C(N)=O)cc2)o1 (stereo not given)	-0.2	1.8	7.6	-1.8	1.2	-7.8
CSCCC(NC(=O)c1ccccc1Cl)C(=O)N1CCN(C(c2ccccc2)c2ccccc2)CC1 (stereo not given)	1.5	-5.4	20.4	-12.7	-6.7	-14.5
Cc1cccc(NC(=O)CSc2nnc(-c3ccncc3)n2CC2CCCO2)c1 (stereo not given)	-1.3	4.1	9.1	4.1	-4.2	-9.3
CCN(CC)S(=O)(=O)c1ccc(OCCNS(C)(=O)=O)cc1	1.5	-6.7	29.4*	-15.0	-0.6	-2.5
COc1ccc(-c2nc3c4ccccc4ccn3c2Cc2ccccc2C(F)(F)F)cc1OC	0.9	6.0	16.0	-12.3	-4.7	1.4
CCOC(=O)c1cnc2c(CC)cccc2c1NCCN1CCOCC1	1.5	-12.9	27.5*	-1.5	-7.9	5.6
CCCN(CC(=O)Nc1ccccc1C)C(=O)C1CCN(S(=O)(=O)c2ccc(C)c(C)c2)CC1	6.0	0.2	3.0	-4.1	1.6	1.0
